{"source": "paper PMC6036231", "about": "(Journal of immunology (Baltimore, Md. : 1950), 2018)", "key": {"primary human monocytes": {"test_system": "primary human monocytes", "assay": "Real-time chemotaxis", "format": "cell-based", "details": "1 μM ML145", "method_in_brief": "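Monocytes isolated from healthy donor blood by negative selection (RosetteSep). Pre-incubated 15 min at room temperature in buffer with DMSO vehicle or 1 µM final antagonist. TAXIScan: 1 h migration at 37°C along gradients formed by 1 µl chemokine; no-stimulus basal. Images every minute; individual cells tracked manually; FMI parallel to gradient calculated per cell.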"}, "PGE2-treated THP-1 cells": {"test_system": "PGE2-treated THP-1 cells", "assay": "Real-time chemotaxis", "format": "cell-based, human", "method_in_brief": "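THP-1 cultured overnight with PGE2. Where stated, pre-incubated 15 min at room temperature with DMSO or 1 µM final antagonist. TAXIScan: 1 h migration at 37°C along gradients from 1 µl of 1 or 10 µM chemokine (1 µM CCL2 reference; no-stimulus basal). Frames every minute; cells tracked manually. FMI = y-axis distance/accumulated distance. Triplicate or quadruplicate runs per stimulus.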"}, "human GPR35a [1]": {"biological_target": "T1, human GPR35a (Homo sapiens, UniProt Q9HC97)", "T1 sequence (Q9HC97 whole entry)": "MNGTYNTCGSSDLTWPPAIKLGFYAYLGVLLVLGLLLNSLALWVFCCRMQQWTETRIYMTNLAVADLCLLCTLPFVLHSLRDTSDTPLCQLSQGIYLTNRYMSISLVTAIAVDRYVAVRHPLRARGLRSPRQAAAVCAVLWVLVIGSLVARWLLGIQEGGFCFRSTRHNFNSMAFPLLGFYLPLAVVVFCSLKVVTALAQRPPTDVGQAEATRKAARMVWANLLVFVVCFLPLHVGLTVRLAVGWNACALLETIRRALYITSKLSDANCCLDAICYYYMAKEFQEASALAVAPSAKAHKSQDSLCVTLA", "assay": "Inositol phosphate assay, GPR35a with Gq-Gi1/2 chimera", "format": "cell-based", "details": "30 minutes"}, "human GPR35a [2]": {"biological_target": "T1, human GPR35a", "assay": "Inositol phosphate assay, GPR35a with Gq-G13 chimera", "format": "cell-based", "details": "30 minutes"}, "3xHA-GPR35": {"biological_target": "3xHA-GPR35 (Homo sapiens, UniProt Q9HC97)", "sequence (Q9HC97 whole entry)": "as above", "assay": "GPR35 endocytosis assay, L1.2 clone 23", "format": "cell-based", "details": "37°C, 15 minutes", "method_in_brief": "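L1.2 clone stably expressing N-terminal 3xHA-GPR35 (G418 1 mg/ml selection, limiting-dilution cloning), 2 x 10^6 cells/ml in RPMI/0.1% BSA. Mixed with equal volume of buffer holding agonist (20, 10 or 2 µM reference agonist; 2 µM chemokine) or DMSO vehicle. Incubated 15 min at 4°C (basal) and 37°C (endocytosis). Surface receptor by flow cytometry: anti-HA (10 µg/ml), FITC secondary, TO-PRO3.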"}, "GPR35b": {"biological_target": "GPR35b (Homo sapiens, UniProt Q9HC97)", "sequence (Q9HC97 1-340 isoform Q9HC97-2)": "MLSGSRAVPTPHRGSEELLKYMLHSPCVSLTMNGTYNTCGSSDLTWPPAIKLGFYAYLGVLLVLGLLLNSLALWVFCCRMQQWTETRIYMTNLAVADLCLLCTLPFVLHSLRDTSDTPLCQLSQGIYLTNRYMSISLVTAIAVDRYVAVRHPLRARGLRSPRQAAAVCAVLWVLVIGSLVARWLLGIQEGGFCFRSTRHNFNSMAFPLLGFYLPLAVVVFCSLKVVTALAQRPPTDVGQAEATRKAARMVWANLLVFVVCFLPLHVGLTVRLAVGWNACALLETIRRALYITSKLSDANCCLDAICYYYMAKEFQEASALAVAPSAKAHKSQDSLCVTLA", "assay": "Inositol phosphate assay, GPR35b with Gq-Gi1/2 chimera", "format": "cell-based", "details": "30 minutes"}, "mouse GPR35": {"biological_target": "mouse GPR35 (Mus musculus, UniProt Q9ES90)", "sequence (Q9ES90 whole entry)": "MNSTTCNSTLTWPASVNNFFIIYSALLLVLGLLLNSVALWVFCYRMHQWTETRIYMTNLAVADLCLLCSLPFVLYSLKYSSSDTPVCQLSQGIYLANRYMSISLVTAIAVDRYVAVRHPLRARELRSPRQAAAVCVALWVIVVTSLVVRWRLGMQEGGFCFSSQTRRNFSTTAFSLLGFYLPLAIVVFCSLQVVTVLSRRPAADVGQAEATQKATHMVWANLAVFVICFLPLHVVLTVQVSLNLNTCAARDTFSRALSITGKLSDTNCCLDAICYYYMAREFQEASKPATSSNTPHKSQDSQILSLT", "assay": "BRET β-arrestin-2 recruitment assay, HEK293T cells, mouse GPR35", "format": "cell-based", "method_in_brief": "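HEK293T cells transiently transfected with polyethylenimine to co-express mouse GPR35 and β-arrestin-2, used 48 h after transfection. β-arrestin-2 recruitment read by bioluminescence resonance energy transfer.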"}, "rat GPR35": {"biological_target": "rat GPR35 (Rattus norvegicus, UniProt Q33BM1)", "sequence (Q33BM1 1-306)": "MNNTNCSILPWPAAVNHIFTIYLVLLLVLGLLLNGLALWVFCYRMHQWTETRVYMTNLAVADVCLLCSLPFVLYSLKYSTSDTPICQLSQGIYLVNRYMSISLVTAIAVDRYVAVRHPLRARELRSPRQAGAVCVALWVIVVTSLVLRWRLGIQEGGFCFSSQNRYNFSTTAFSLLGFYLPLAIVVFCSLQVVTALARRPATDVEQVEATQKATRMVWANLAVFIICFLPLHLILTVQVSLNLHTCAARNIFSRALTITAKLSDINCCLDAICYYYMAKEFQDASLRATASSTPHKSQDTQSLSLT", "assay": "BRET β-arrestin-2 recruitment assay, HEK293T cells, rat GPR35", "format": "cell-based"}, "THP-1 cells": {"test_system": "THP-1 cells", "assay": "Real-time chemotaxis", "format": "cell-based, human", "details": "resting THP-1", "method_in_brief": "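Resting THP-1 cells kept at 0.5 x 10^6/ml in supplemented RPMI 1640 with 10% FBS at 37°C, 5% CO2. TAXIScan: 1 h migration at 37°C along gradients from 1 µl of 1 µM or 10 µM chemokine (1 µM CCL2 reference); no-stimulus basal. Frames every minute; manual tracking. FMI = y-axis distance/accumulated distance. Pooled from 3 experiments, 3 movies per condition.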"}, "[3]": {"biological_target": "T2, recombinant human chymase (Homo sapiens, UniProt P23946)", "T2 sequence (P23946 22-247)": "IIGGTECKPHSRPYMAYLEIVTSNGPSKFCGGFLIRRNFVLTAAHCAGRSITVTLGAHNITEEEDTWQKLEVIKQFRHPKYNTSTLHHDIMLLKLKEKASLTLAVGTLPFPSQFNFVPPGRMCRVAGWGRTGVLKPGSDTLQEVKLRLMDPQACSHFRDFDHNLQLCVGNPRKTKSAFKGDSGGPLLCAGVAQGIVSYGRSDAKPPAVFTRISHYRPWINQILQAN", "assay": "Chemokine digestion with chymase, SDS-PAGE", "format": "biochemical", "details": "18hr incubation, 37°C", "method_in_brief": "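20 µg chemokine in 100 mM Tris-HCl pH 7.8, 10 mM CaCl2, split; one half given 0.1-0.4 µg chymase; both 18 h at 37°C. Samples in Tris-glycine SDS buffer heated 95°C 10 min, run on 4-12% Bis-Tris gels at 150 V for 50 min. Fixed in 25% isopropanol/10% acetic acid, stained with 0.25% Coomassie G-250 2 h, destained overnight; n=3.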"}, "CCR1": {"biological_target": "T3, CCR1 (Homo sapiens, UniProt P32246)", "T3 sequence (P32246 1-355)": "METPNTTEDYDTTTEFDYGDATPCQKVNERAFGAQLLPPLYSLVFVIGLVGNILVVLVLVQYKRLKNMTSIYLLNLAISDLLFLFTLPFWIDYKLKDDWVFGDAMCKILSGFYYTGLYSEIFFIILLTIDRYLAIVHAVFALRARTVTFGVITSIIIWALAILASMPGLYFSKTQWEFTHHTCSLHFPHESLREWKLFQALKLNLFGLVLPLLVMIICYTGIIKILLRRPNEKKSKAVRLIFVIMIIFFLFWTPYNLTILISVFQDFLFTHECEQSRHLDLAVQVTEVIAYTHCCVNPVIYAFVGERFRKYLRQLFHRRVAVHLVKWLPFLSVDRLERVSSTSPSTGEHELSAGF", "assay": "Boyden chamber chemotaxis, CCR1 transfectants", "format": "cell-based", "details": "cleaved versus uncleaved chemokine", "method_in_brief": "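Chemokine digested for 18 h at 37°C with 0.1-0.4 µg recombinant human chymase in 100 mM Tris-HCl (pH 7.8), 10 mM CaCl2; undigested half incubated alongside. Cleaved and uncleaved forms tested on CCR1 transfectants in 96-well Boyden chambers: 5 h migration, 37°C, 5% CO2. Migrated cells quantified by ATP luminescence (Cell Titer-Glo); chemotactic index = response/buffer-alone basal; n=3.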"}}, "data": [{"molecule": "CC(/C=C1\\SC(=S)N(CCCC(=O)Nc2ccc(C(=O)O)c(O)c2)C1=O)=C\\c1ccccc1", "note": "[ML145]", "values": [{"measurement": "effect of pre-treatment on monocyte migration to CXCL17", "setting": "primary human monocytes", "result": "unaffected"}, {"measurement": "effect of pre-exposure on response of cells to 1μM CXCL17", "setting": "PGE2-treated THP-1 cells; 1 μM ML145, 15 minutes pre-incubation", "result": "no inhibitory effect"}]}, {"molecule": "N#Cc1cc(NC(=O)C(=O)O)c(Cl)c(NC(=O)C(=O)O)c1", "note": "[lodoxamide]", "values": [{"measurement": "pEC50, inositol phosphate production", "setting": "human GPR35a [1]", "result": "8.64 +/- 0.08"}, {"measurement": "pEC50, inositol phosphate production", "setting": "human GPR35a [2]", "result": "9.13 +/- 0.24"}, {"measurement": "endocytosis of GPR35", "setting": "3xHA-GPR35; 1 μM and 10μM", "result": "Significant endocytosis"}, {"measurement": "endocytosis of GPR35, direct comparison", "setting": "3xHA-GPR35; 1 μM", "result": "significant endocytosis"}, {"measurement": "pEC50, inositol phosphate production", "setting": "GPR35b", "result": "9.05 +/- 0.07"}]}, {"molecule": "CCCOc1ccccc1-c1nc2nn[nH]c2c(=O)[nH]1", "note": "[zaprinast]", "values": [{"measurement": "EC50", "setting": "mouse GPR35", "result": 1050, "unit": "nM"}, {"measurement": "EC50", "setting": "rat GPR35", "result": 91.2, "unit": "nM"}]}, {"molecule": "CCL2: chemokine purchased from Peprotech EC", "values": [{"measurement": "forward migration index (FMI‖) versus basal", "setting": "THP-1 cells; 1μM", "result": "significant response"}, {"measurement": "cell migration versus basal", "setting": "THP-1 cells; gradient from 1μl of 1μM, 1 hour", "result": "many more cells were observed to migrate"}, {"measurement": "forward migration index (FMI‖) versus basal", "setting": "PGE2-treated THP-1 cells; 1μM, PGE2-treated THP-1", "result": "significantly greater than the basal response"}, {"measurement": "increase in the number of migrating cells versus basal", "setting": "PGE2-treated THP-1 cells; 1μM, PGE2-treated THP-1", "result": 6, "unit": "fold"}]}, {"molecule": "CCL23: CC-chemokine with extended N-terminus, purchased from Peprotech EC (protein, UniProt P55773 22-120, looked up) C-C motif chemokine 23: RVTKDAETEFMMSKLPLENPVLLDRFHATSADCCISYTPRSIPCSLLESYFETNSECSKPGVIFLTKKGRRFCANPSDKQVQVCMRMLKLDTRIKTRKN", "values": [{"measurement": "cleavage by chymase", "setting": "[3]", "result": "cleaved"}, {"measurement": "effect of chymase cleavage on chemotactic potency", "setting": "CCR1", "result": "increased potency"}]}, {"molecule": "CCL15: CC-chemokine with extended N-terminus, purchased from Peprotech EC (protein, UniProt Q16663 22-113, looked up) C-C motif chemokine 15: QFTNDAETELMMSKLPLENPVVLNSFHFAADCCTSYISQSIPCSLMKSYFETSSECSKPGVIFLTKKGRQVCAKPSGPGVQDCMKKLKPYSI", "values": [{"measurement": "cleavage by chymase", "setting": "[3]", "result": "cleaved"}, {"measurement": "effect of chymase cleavage on chemotactic potency", "setting": "CCR1", "result": "increased potency"}]}]}
